The results in this text go back to ChEMBL document CHEMBL3526146, “In vitro and in vivo metabolism and pharmacokinetics of BMS-562086, a potent and orally bioavailable corticotropin-releasing factor-1 receptor antagonist” (Drug Metab Dispos, 2012).

A short description of data set [1]: AUC (infinity) in Sprague-Dawley rat at 5 mg/kg, po. The data set is classed as ADME, organism-based. The arrangement: time infinity, dose 5 mg/kg, route oral. The note with it: plasma. Put shortly: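 Male Sprague-Dawley rats (n=3 per route, 0.34-0.35 kg, cannulated), fasted ~18 h pre-dose and 4 h post-dose. Dosing was 1 mg/kg IV bolus in 20% ethanol/saline via the jugular cannula, or 5 mg/kg oral gavage in 0.5% aqueous methylcellulose. Jugular blood was sampled 0-96 h. Plasma was assayed by validated LC/MS/MS (LLOQ 1.00 ng/ml), and AUC(INF) was derived by noncompartmental mixed log-linear trapezoidal analysis.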

A short description of data set [2]: Plasma clearance in beagle dog at 1 mg/kg, iv. The data set is classed as ADME, organism-based, Canis lupus familiaris. The arrangement: dose 1 mg/kg, route intravenous. The gist of the method:
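Male beagle dogs (n=3), one-way IV/PO crossover with a one-week washout, fasted about 15 h before and 4 h after dosing. IV dose of 1 mg/kg as a saphenous bolus in N,N-dimethylacetamide:propylene glycol:water (1:7:2); PO dose of 5 mg/kg by gavage in 0.5% methylcellulose. Plasma sampled 0–96 h and assayed by LC/MS/MS (LLOQ 1.00 ng/ml). Noncompartmental analysis; CL = dose/AUC(INF) after IV; F from dose-normalized AUC ratio.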

Data set [3] has as its system Canis familiaris. Nature of the data set: Terminal volume of distribution in beagle dog at 1 mg/kg, iv. The format is ADME, organism-based, Canis lupus familiaris. Details: dose 1 mg/kg, route intravenous. The note with it: in vivo. Put shortly:
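Male beagles (n=3, 10.1-12.7 kg), fasted ~15 h pre- and 4 h post-dose, given a 1 mg/kg IV bolus via saphenous vein catheter in N,N-dimethylacetamide:propylene glycol:water (1:7:2). Plasma drawn 0-96 h and assayed by LC/MS/MS. Noncompartmental analysis; Vz = CLp (dose/AUC(INF)) divided by elimination rate constant.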

The nature of data set [4]: AUC (infinity) in beagle dog at 5 mg/kg, po. The conditions noted are these: plasma. The arrangement: time infinity, dose 5 mg/kg, route oral. The data set is classed as ADME, organism-based, Canis lupus familiaris. Put shortly:
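Male beagle dogs (n=3, 10.1-12.7 kg) in a one-way IV/PO crossover with one-week washout, fasted ~15 h pre-dose and 4 h post-dose. Dosing was 1 mg/kg IV bolus into the saphenous vein in DMA:propylene glycol:water (1:7:2), or 5 mg/kg gavage in 0.5% methylcellulose. Blood was sampled 0-96 h. Plasma was assayed by LC/MS/MS (LLOQ 1.00 ng/ml) with noncompartmental analysis; Cmax was observed directly.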

The nature of data set [5]: Terminal half life in beagle dog at 5 mg/kg, po. The format is ADME, organism-based, Canis lupus familiaris. The arrangement: dose 5 mg/kg, route oral. The note with it: in vivo, read-out: beta t1/2 (converted). Put shortly: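 Male beagles (n=3, 10.1-12.7 kg) in one-way crossover, one-week washout after IV leg; fasted ~15 h before and 4 h after dosing. Single gavage 5 mg/kg in 0.5% aqueous methylcellulose. Plasma sampled 0-96 h, parent measured by validated LC/MS/MS (1.00-1000 ng/ml). Noncompartmental analysis; Tmax taken from observed data.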

Data set [6] deals with T1, Corticotropin-releasing factor-binding protein (Homo sapiens, UniProt P24387).
T1 sequence (P24387 whole entry): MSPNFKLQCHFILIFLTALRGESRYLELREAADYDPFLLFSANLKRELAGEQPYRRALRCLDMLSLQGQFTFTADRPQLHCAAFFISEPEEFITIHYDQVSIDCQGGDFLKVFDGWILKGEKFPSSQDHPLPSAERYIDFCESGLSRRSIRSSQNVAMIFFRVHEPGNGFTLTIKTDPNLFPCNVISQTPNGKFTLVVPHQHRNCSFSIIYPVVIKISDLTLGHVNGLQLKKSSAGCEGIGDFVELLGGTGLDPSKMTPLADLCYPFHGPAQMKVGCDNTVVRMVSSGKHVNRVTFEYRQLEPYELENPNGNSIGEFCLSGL
Description: Binding affinity to CRF-binding protein (unknown origin).

Data set [7] in a line: Drug metabolism in human cryopreserved hepatocytes assessed as […] at 25 uM after 3 hrs by HPLC analysis. The data set is classed as ADME, cell-based, Hepatocyte.
Data set [8] is described as follows: Drug metabolism in human cryopreserved hepatocytes assessed as 7-hydroxycoumarin formation at 25 uM after 3 hrs by HPLC analysis. The format is ADME, cell-based, Hepatocyte.
Data set [9] in a line: Drug metabolism in mouse hepatocytes assessed as decrease of compound level at 25 uM after 3 hrs by HPLC analysis. The data set is classed as ADME, cell-based, Hepatocyte. The note with it: read-out: Drug metabolism.
Data set [10] is described as follows: Drug metabolism in rat hepatocytes assessed as decrease of compound level at 25 uM after 3 hrs by HPLC analysis. The conditions noted are these: read-out: Drug metabolism. The data set is classed as ADME, cell-based, Hepatocyte.
The nature of data set [11]: Drug metabolism in rat hepatocytes assessed as at 25 uM after 3 hrs by HPLC analysis.
Data set [12] is described as follows: Drug metabolism in bile duct-cannulated Sprague-Dawley rat urine assessed as BMS-572273 metabolite level at 30 mg/kg, po after 12 hrs by LC-MS/MS analysis. The format is ADME, organism-based. The arrangement: dose 30 mg/kg, route oral. The conditions noted are these: in vivo. The gist of the method:
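Male bile-duct-cannulated Sprague-Dawley rats (n=3), fasted overnight, received 30 mg/kg by gavage in 0.5% methylcellulose. Urine and bile were collected 0-12 h and pooled by equal percentage weight across animals, then centrifuged. Supernatants were profiled by LC/MS/MS. Bile was also treated with β-glucuronidase in pH 4.8 acetate buffer, 37°C, 16 h.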

pIC50: −log10 of the molar value. Some results are limits rather than exact numbers.

On to `CC[C@@H](C)Nc1nc(C)nc2c(-c3ccc(OC)nc3C)c(C)nn12` [PEXACERFONT], for which the values for the AUC(0-inf) in data set [1] and in [4] were 5.82 µM·h and 13 µM·h, respectively. Moreover, the clearance in data set [2] was determined as 11.6 mL/min/kg. For the same compound, the Vz in data set [3] turned out to be 28.2 L/kg. In addition, the half-life in [5] was 46.7 h. For the same compound, the pIC50 in [6] is less than 6.00. For the same compound, the Drug metabolism result in [7], in data set [8] and in data set [11] was “metabolite_detected” each time. Also, the metabolised at 3 h, 25 µM in data set [9] came out at 75%; in data set [10], 68%.

Regarding `COc1ccc(-c2c(C)nn3c(O)nc(C)nc23)c(C)n1`, the Drug metabolism result in [12] is listed as “metabolite_detected”.

By AUC(0-inf) is commonly meant total exposure, with the tail of the curve extrapolated. One may read the clearance as a measure of how efficiently the substance is removed, as volume per time. Low readings indicate inefficient removal, high ones efficient removal. In general, Vz refers to a proportionality between amount in the body and measured concentration, not a real space. What is called pIC50 is the IC50 on a negative log10 scale, so that one unit is a factor of ten.
